In assay [1] the target is T1, Acetylcholinesterase (Rattus norvegicus, UniProt P37136).
T1 sequence (P37136 whole entry): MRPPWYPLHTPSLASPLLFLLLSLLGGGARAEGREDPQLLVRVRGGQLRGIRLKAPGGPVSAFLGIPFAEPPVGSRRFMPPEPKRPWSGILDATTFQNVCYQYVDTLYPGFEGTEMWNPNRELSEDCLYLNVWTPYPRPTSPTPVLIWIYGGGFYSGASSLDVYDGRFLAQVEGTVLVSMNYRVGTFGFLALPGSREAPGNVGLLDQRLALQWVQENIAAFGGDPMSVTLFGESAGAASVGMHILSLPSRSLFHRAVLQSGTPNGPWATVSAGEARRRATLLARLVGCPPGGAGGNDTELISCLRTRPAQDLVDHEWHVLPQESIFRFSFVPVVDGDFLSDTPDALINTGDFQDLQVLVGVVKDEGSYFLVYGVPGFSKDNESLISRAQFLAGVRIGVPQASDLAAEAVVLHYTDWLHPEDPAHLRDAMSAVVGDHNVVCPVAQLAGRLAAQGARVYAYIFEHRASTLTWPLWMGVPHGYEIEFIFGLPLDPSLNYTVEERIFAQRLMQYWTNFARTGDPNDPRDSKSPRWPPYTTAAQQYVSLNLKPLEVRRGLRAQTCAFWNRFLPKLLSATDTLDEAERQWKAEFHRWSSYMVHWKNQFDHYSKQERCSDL
Briefly: Inhibition of AchE in rat cortex by Ellman's method.

The target of assay [2] is Butyrylcholinesterase (Rattus norvegicus, UniProt Q9JKC1). The experiment in a line: Inhibition of BuchE in rat serum by Ellman's method. Type of assay: cell-free. The procedure, abridged:
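Modified Ellman assay with rat serum as BuChE source. Mixture of butyrylthiocholine iodide, sodium phosphate buffer pH 7.4, serum and tested compound at different concentrations, incubated 37 °C for 15 min.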
In general terms: DTNB colorimetry detects thiols as they appear.

The species entered for assay [3] is Rattus norvegicus. Briefly: Selectivity ratio of IC50 for BuchE in rat serum to IC50 for AchE in rat cortex. Type of assay: cell-free. The procedure, abridged:
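IC50 ratio from modified Ellman assays. BuChE from rat serum with butyrylthiocholine iodide. AChE from rat cortex homogenate, preincubated with isoOMPA (0.04 mmol/L) to block BuChE, with acetylthiocholine iodide. Each mixture held enzyme source, sodium phosphate buffer pH 7.4 and compound at different concentrations, incubated 37 °C for 15 min.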

In assay [4] the test system is PC-12. The experiment in a line: Neuroprotective activity against rat PC12 cells assessed as inhibition of H2O2-induced neurotoxicity at 0.5 uM after 2 hrs by MTT assay. Type of assay: functional, cell-based. The procedure, abridged: (§1)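 Undifferentiated PC12 cells were seeded at 5000 cells/well and cultured at 37 °C under 5% CO2. They were left to attach for 1 day before […] was added. 2 h later the cells were exposed to H2O2. Viability was read by MTT (0.25 mg/mL final, 4 h), with formazan dissolved in DMSO and OD read at 570 nm.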

Assay [5] relates to PC-12. The experiment in a line: Neuroprotective activity in rat PC12 cells assessed as inhibition of H2O2-induced neurotoxicity at 0.1 uM after 2 hrs by MTT assay. It counts as functional, cell-based. The procedure, abridged: as §1

Drawing on ChEMBL document CHEMBL1156564, “2-Phenoxy-indan-1-one derivatives as acetylcholinesterase inhibitors: a study on the importance of modifications at the side chain on the activity” (Bioorg Med Chem, 2008), this text covers IC50, Ratio IC50 and Activity for 28 compounds.

pIC50: −log10 of the molar value. Activity calls are given as the source filed them. The calls are words filed in the database; no cut-off is given here.

Chain of Butyrylcholinesterase (Q9JKC1 whole entry): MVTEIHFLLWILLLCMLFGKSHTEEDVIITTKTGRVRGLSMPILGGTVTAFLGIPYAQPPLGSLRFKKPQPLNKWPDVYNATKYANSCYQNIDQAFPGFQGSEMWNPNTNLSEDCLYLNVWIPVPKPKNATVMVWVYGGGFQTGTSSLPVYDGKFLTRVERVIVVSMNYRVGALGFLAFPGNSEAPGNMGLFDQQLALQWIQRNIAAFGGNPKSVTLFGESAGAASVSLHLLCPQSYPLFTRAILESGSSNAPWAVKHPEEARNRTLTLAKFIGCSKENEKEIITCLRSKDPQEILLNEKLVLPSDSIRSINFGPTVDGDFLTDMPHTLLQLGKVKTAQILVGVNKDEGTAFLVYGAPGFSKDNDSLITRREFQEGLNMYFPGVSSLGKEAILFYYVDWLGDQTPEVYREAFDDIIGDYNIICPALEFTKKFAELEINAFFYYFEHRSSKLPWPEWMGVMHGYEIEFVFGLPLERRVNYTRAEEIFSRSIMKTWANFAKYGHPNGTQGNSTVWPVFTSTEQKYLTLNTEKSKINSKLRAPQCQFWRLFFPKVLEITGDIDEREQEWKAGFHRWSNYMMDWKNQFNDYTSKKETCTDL

One may read the pIC50 as −log10 of the IC50, conventionally taken in molar units. For the compound `COc1cc2c(cc1OC)C(=O)C(Oc1ccc(C(=O)CCCN3CCCCC3)cc1)C2` (stereo not given), the pIC50 is 6.28 in assay [1] and 5.05 in assay [2]. The Ratio IC50 in assay [3] came to 17.
On the same counts, the results for `CCN(CC)CCCc1ccc(OC2Cc3cc(OC)c(OC)cc3C2=O)cc1` (stereo not given) are 6.56, 5.40 and 14.4.
For the compound `CCN(C)CCC(=O)c1ccc(OC2Cc3cc(OC)c(OC)cc3C2=O)cc1` (stereo not given), the pIC50 was 8.73 in assay [1] and 5.35 in assay [2]. Further, the Ratio IC50 in assay [3] was 2440.
The like results for `COc1cc2c(cc1OC)C(=O)C(Oc1ccc(CCCN3CCCC3)cc1)C2` (stereo not given) were, in that order, 6.68, 5.63 and 11.2.
On the same counts, the results for `COc1cc2c(cc1OC)C(=O)C(Oc1ccc(C(=O)CCCN3CCCC3)cc1)C2` (stereo not given) are 7.21, 5.53 and 47.2.
For the compound `COc1cc2c(cc1OC)C(=O)C(CC1CCN(Cc3ccccc3)CC1)C2` (stereo not given), the result in assay [4] and in assay [5] was Active.
Turning to `CCN(CC)CCC(=O)c1cccc(OC2Cc3cc(OC)c(OC)cc3C2=O)c1` (stereo not given), the pIC50 was 5.63 in assay [1] and 5.82 in assay [2]. Moreover, in assay [3], the Ratio IC50 worked out at 0.64.
The like results for `COc1cc2c(cc1OC)C(=O)C(Oc1ccc(CCCN3CCCCC3)cc1)C2` (stereo not given) were, in that order, 6.19, 5.55 and 4.36.
On to `COc1cc2c(cc1OC)C(=O)C(Oc1ccc(C(=O)CCN3CCCC3)cc1)C2` (stereo not given), for which the pIC50 is 8.38 in assay [1] and 5.22 in assay [2]. Besides, in assay [3], the Ratio IC50 is 1450.
The like results for `CCN(CC)CCc1cccc(OC2Cc3cc(OC)c(OC)cc3C2=O)c1` (stereo not given) were, in that order, 5.68, 4.95 and 5.31.
On the same counts, the results for `CCN(CC)CCCCc1ccc(OC2Cc3cc(OC)c(OC)cc3C2=O)cc1` (stereo not given) are 6.32, 5.49 and 6.77.
Turning to `COc1cc2c(cc1OC)C(=O)C(Oc1ccc(C(=O)CN3CCCCC3)cc1)C2` (stereo not given), the pIC50 in assay [1] was 6.44; in assay [2], 5.78. Besides, the Ratio IC50 in assay [3] turned out to be 4.57.
Consider `COc1cc2c(cc1OC)C(=O)C(Oc1ccc(C(=O)CN3CCCC3)cc1)C2` (stereo not given), for which the pIC50 in assay [1] was 6.62; in assay [2] it was 5.76. In addition, the Ratio IC50 in assay [3] amounted to 7.2.
Take `CCN(C)CC(=O)c1ccc(OC2Cc3cc(OC)c(OC)cc3C2=O)cc1` (stereo not given): the negative-log IC50 (pIC50) is 7.50 in assay [1] and 6.23 in assay [2]. In addition, the Ratio IC50 in assay [3] is 18.6.
The like results for `COc1cc2c(cc1OC)C(=O)C(Oc1ccc(CCCCN3CCCC3)cc1)C2` (stereo not given) were, in that order, 6.38, 5.49 and 7.76.
The like results for `COc1cc2c(cc1OC)C(=O)C(Oc1ccc(CCN3CCCCC3)cc1)C2` (stereo not given) were, in that order, 7.30, 5.29 and 102.
On to `CCN(C)CCc1cccc(OC2Cc3cc(OC)c(OC)cc3C2=O)c1` (stereo not given), for which the pIC50 in assay [1] was 6.15; in assay [2], 5.06. Besides, the Ratio IC50 in assay [3] worked out at 12.2.
`CCN(CC)CCC(=O)c1ccc(OC2Cc3cc(OC)c(OC)cc3C2=O)cc1` (stereo not given): the outcome in assay [4] and in assay [5] was Active. Besides, the negative-log IC50 (pIC50) in assay [1] was 9.11; in assay [2] it was 5.82. Also, the Ratio IC50 in assay [3] came to 1950.
Turning to `CCN(CC)CCCC(=O)c1ccc(OC2Cc3cc(OC)c(OC)cc3C2=O)cc1` (stereo not given), the pIC50 was 7.39 in assay [1] and 4.42 in assay [2]. Further, in assay [3], the Ratio IC50 stood at 927.
Consider `CCN(CC)CCc1ccc(OC2Cc3cc(OC)c(OC)cc3C2=O)cc1` (stereo not given), for which the results for the negative-log IC50 (pIC50) in assay [1] and in assay [2] were 7.38 and 4.78, respectively. Also, in assay [3], the Ratio IC50 turned out to be 394.
On to `COc1cc2c(cc1OC)C(=O)C(Oc1cccc(CCN3CCCC3)c1)C2` (stereo not given), for which the values for the pIC50 in assay [1] and in assay [2] were 5.75 and 4.81, respectively. Besides, in assay [3], the Ratio IC50 was 8.69.
On the same counts, the results for `CCN(C)CCc1ccc(OC2Cc3cc(OC)c(OC)cc3C2=O)cc1` (stereo not given) are 7.29, 4.66 and 427.
`COc1cc2c(cc1OC)C(=O)C(Oc1ccc(C(=O)CCN3CCCCC3)cc1)C2` (stereo not given): the values for the pIC50 in assay [1] and in assay [2] were 7.76 and 5.49, respectively. Besides, the Ratio IC50 in assay [3] was determined as 187.
On the same counts, the results for `COc1cc2c(cc1OC)C(=O)C(Oc1cccc(CCN3CCCCC3)c1)C2` (stereo not given) are 5.81, 5.15 and 4.52.
The like results for `COc1cc2c(cc1OC)C(=O)C(Oc1ccc(CCN3CCCC3)cc1)C2` (stereo not given) were, in that order, 7.43, 4.52 and 816.
The like results for `COc1cc2c(cc1OC)C(=O)C(Oc1cccc(C(=O)CCN3CCCC3)c1)C2` (stereo not given) were, in that order, 6.08, 4.95 and 13.3.
Regarding `CCN(CC)CC(=O)c1ccc(OC2Cc3cc(OC)c(OC)cc3C2=O)cc1` (stereo not given), the results for the negative logarithm of the IC50 (pIC50) in assay [1] and in assay [2] were 6.55 and 5.61, respectively. The Ratio IC50 in assay [3] amounted to 8.7.
The like results for `CCN(C)CCCC(=O)c1ccc(OC2Cc3cc(OC)c(OC)cc3C2=O)cc1` (stereo not given) were, in that order, 7.42, 4.57 and 715.
